Out of some 360,000 compounds screened, about 220 (0.061%) were called active. Many of the other results were omitted from the sample, so actives are more common in it than they were. Unmarked numbers belong to inactive results.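 How the source made its calls: active means GFP/RFP ratio change of at least 30% with cell ATP level not reduced by more than half and red fluorescence within 50% of control; inactive means the rest, inconclusive results apart.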
target: Matrix metalloproteinase-14 (Homo sapiens) (UniProt P50281); assay: blockers of MT1-MMP proenzyme processing, primary screen, HT1080 RFP-PRO-GFP cells, GFP/RFP fluorescence (AID 651647); settings: overnight, at 20 µM, stronger effect = higher value, percent of plate control window, DMSO zero
How it was run: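 Test system: HT1080 cells expressing an RFP-PRO-GFP fluorescent reporter construct / Compound dosing: single-point 20 µM compound, 1% DMSO / Schedule: cells overnight before dosing, compound overnight, 37 °C, 5% CO2 / Evaluation: GFP/RFP fluorescence ratio / Control set: DMSO and RFP-L50D-GFP cell wells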

| Compound | GFP/RFP ratio change |
| --- | --- |
| COc1ccc(S(=O)(=O)N2CCC(C(=O)NCCC(=O)NCc3cccc(OC)c3)CC2)cc1 | 0.341% |
| O=C(CSc1nc(C2CC2)nc2ccccc12)Nc1cccc(O)c1 | -3.6% |
| O=Cc1c(NCCc2cccc(F)c2)c2ccccc2[nH]c1=O | -3.4% |
| COc1ccc(C(=O)CN2C(=O)NC(C)(c3ccc(C)cc3)C2=O)cc1OC (stereo unspecified) | 5.51% |
| C/C(=C\c1ccco1)CN1CCC(N2CCC(C(=O)N3CCOCC3)CC2)CC1 | 0.944% |
| COC(=O)C1C(=O)CC(C)(O)C(C(=O)OC)C1c1ccc2c(c1)OCO2 (stereo unspecified) | 19% |
| Cn1c(=S)sc2ccc3ccccc3c21 | 2.62% |
| O=C(CSc1nnc(-c2ccc([N+](=O)[O-])cc2)o1)Nc1ccccn1 | 3.02% |
| COc1cccc(NC(=O)Cn2c3ccc(F)cc3c3nc4n(c(=O)c32)CCS4)c1 | 1.54% |
| CCc1cccc2c(C=C(C#N)C#N)cn(CC(=O)N3CCCCC3)c12 | 0.243% |
| COc1cc(C(=S)NCc2ccccc2)cc(Br)c1O | 4.38% |
| O=C(c1ccc(F)c(S(=O)(=O)N2CCOCC2)c1)N(CCc1ccccc1)Cc1ccccc1 | -8.33% |
| CCOC(=O)c1c(NC(=O)CCCN2CCOCC2)sc2c1CC(C)(C)OC2 | -2.69% |
| CN(C(=O)CSc1cccc[n+]1[O-])C1CCCCC1 | 9.34% |
| Brc1ccc(Nc2c3c(nc4ncnn24)CCC3)cc1 | 1.92% |
| CN(CC(=O)Nc1ccccc1F)CC(=O)Nc1ccccc1Br | 7.11% |
| CC12CCC(C(=O)N(NC(=O)c3ccccc3O)C1=O)C2(C)C (stereo unspecified) | 2.09% |
| CN(C)CCCn1c(SCc2ccc(Cl)cc2)nnc1-c1ccncc1 | 1.22% |
| Cc1ccccc1S(=O)(=O)NC(=O)C1(C)CCN1C(=O)C1(c2ccc(Cl)cc2)CC1 (stereo unspecified) | 0.579% |
| CCOC(=O)C1CCN(C(=O)Nc2ccc(C)c(Cl)c2)CC1 | 2.62% |
| O=C1CCC(C(=O)N2CCC(O)(c3ccccc3)CC2)CN1CCc1ccccc1 (stereo unspecified) | -2.93% |
| COC(=O)C(NS(=O)(=O)c1ccc(F)cc1)c1ccccc1 (stereo unspecified) | 0.566% |

| Compound | GFP/RFP ratio change |
| --- | --- |
| CC1(C)N=C(c2ccccn2)C(C)(C)N1O | -4.4% |
| O=P(O)(CP(=O)(c1ccccc1)c1ccccc1)c1ccccc1 | 35.4% (active) |
| O=C(CP(=O)(c1ccccc1)c1ccccc1)N1CCOCC1 | 1.97% |
| Cc1cc(C)c(C#N)c(SCS(=O)c2ccc(C(C)(C)C)cc2)n1 (stereo unspecified) | 3.13% |
| Cc1ccc2c(c1)N(S(=O)(=O)c1cc(-c3cc(C)no3)ccc1C)CCO2 | 0.714% |
| O=C1NC[C@H](CCCCN2C[C@H](Cc3ccc(O)cc3)N(CC3CCCCC3)C(=O)C2=O)N(CCc2ccccc2)C1=O | 1.64% |
| O=[N+]([O-])c1ccc(N2CCNCC2)cc1NCc1cccnc1 | -8.92% |
| C=CCn1nc(C(=O)OCC)cc1-c1sc(NC(=O)c2ccccc2)nc1C | -9.54% |
| O=S1(=O)CCOC[C@H](Cc2ccccc2)N1Cc1ccccc1Br | -1.83% |
| Cc1cc(-c2nnc(CCC(=O)NC(c3ccccc3)c3ccccc3)o2)no1 | -0.114% |
| COc1ccc2c(c1OC)C(=O)N(c1ncn[nH]1)C2 | 5.29% |
| CCN(CC)C(=O)Oc1ccc(Br)cc1C(=O)Nc1ccc(F)c(Cl)c1 | -4.63% |
| Nc1nc(SCc2cccc(Br)c2)n[nH]1 | 6.02% |
| CC(C)(C)n1nnc(CCc2nnn(C(C)(C)C)n2)n1 | 2.72% |
| CCOC(=O)C1C(C)C(C(C)(C)C)N(S(=O)(=O)c2ccc(C)cc2)C1c1ccccc1 (stereo unspecified) | -10.4% |
| COc1ccccc1NC1=NC(c2ccc(Cl)cc2)N=C(N)N1 (stereo unspecified) | -2.9% |
| Cc1cc2ccccc2n1CCNC(=O)COc1ccc2ccccc2c1 | 30.8% (active) |
| CNC(=S)N1CCC(NC(=O)C(Cc2ccc(F)cc2)NC(C)=O)CC1 (stereo unspecified) | -0.719% |
| COc1ccc(C(=O)COC(=O)c2c(C)noc2C)cc1Cl | 0.327% |
| O=c1ccc2c(-c3ccccc3S(=O)(=O)O)c3ccc(O)c(O)c3oc-2c1O | 49.3% (active) |
| C/C(=N\c1nc2ccccc2n1C)c1cc(Cl)ccc1O | 1.93% |
| O=C(Cn1cnc2cc([N+](=O)[O-])ccc2c1=O)NC(=O)NCc1ccccc1 | 1.03% |

| Compound | GFP/RFP ratio change |
| --- | --- |
| CCCCCCN1C[C@H](O)[C@@H](n2cc(C3CC3)nn2)C[C@@H]1c1ccc(Cl)cc1 | 2.78% |
| Cc1ccc2c(c1)N(CC(=O)NCCCN1CCCCC1)C(=O)c1cccnc1O2 | 1.06% |
| O=[N+]([O-])c1cc(S(=O)(=O)N2CCCC2)ccc1NN=C1CCCC1 | 0.0654% |
| Cc1ccc(S(=O)(=O)N2CC(C)N(S(C)(=O)=O)C2)cc1 (stereo unspecified) | 0.163% |
| CCCC1NC(=S)NC(C)=C1C(C)=O (stereo unspecified) | 5.05% |
| CC(C)CC(=O)N1CCN(Cc2cccc(Cl)c2)CC1 | -0.171% |
| O=S(=O)(Nc1ncccn1)c1ccc(NS(=O)(=O)c2cccc(Cl)c2Cl)cc1 | -0.508% |
| CC1(c2ccccc2Cl)NC(=O)N(CC(=O)NC(=O)NCc2ccco2)C1=O (stereo unspecified) | -1.98% |
| NS(=O)(=O)c1ccc(CCNC(=O)CCCn2c(SCC(=O)N3CCCC3)nc3ccsc3c2=O)cc1 | -1.21% |
| O=C(NC1CCCC1)C(c1ccc(Cl)cc1)N(C(=O)c1csnn1)C1CC1 (stereo unspecified) | -4.04% |
| CCOc1ccc(CCNC(=O)COC(=O)C2CCN(S(=O)(=O)c3ccccc3)CC2)cc1OCC | 2.91% |
| O=c1[nH]nc(SCCS(=O)(=O)c2ccc(F)cc2)n1-c1ccccc1C(F)(F)F | 1.01% |
| CC1(C)CC(=O)C(N=Nc2ccc(S(=O)(=O)N3CCCCCC3)cc2)=C(O)C1 | 3.46% |
| CCC(C(=O)NCc1ccc(OC)cc1)n1nc(C)n2c(cc3occc32)c1=O (stereo unspecified) | -2.32% |
| O=C1CCCC(O)=C1N=Nc1ccc(S(=O)(=O)N2CCOCC2)cc1 | 48.9% (active) |
| COC(=O)NNC(=O)C1CCC(C)CC1 (stereo unspecified) | 0.231% |
| COc1c(O)cccc1-c1nnn(CCC(=O)OCC(=O)c2ccccc2)n1 | 4.76% |
| O=C(O)CC(Cn1cnnn1)c1ccccc1 (stereo unspecified) | -0.417% |
| CCc1ccnc(NC(=O)Nc2ccc(OCc3ccccc3)cc2)c1 | 3.94% |
| CCCc1nc(-c2ccccc2O)n(-c2ccccc2)n1 | 1.17% |
| CCOC(=O)c1cnc2c(c(C)nn2CC)c1Cl | 2.11% |
| COc1ccc(NC(=O)C(C)N2c3cccc4cccc(c34)S2(=O)=O)c(OC)c1 (stereo unspecified) | 3.17% |
